DNMT1 block: blocks human DNA methyltransferase DNMT1. DNMT1 molecular beacon, Hinp1I cleavage, fluorescence. hit rate 0.83% among 360,000. P26358. inhibition (reported as % activation of signal), % at 10 µM; in the data active means inhibition above about 50%
STEP inh: blocks human striatal-enriched tyrosine phosphatase; hit rate 0.25% among 360,000; recombinant STEP, OMFP fluorogenic substrate, fluorescence; inhibition, % at 20 µM; AID 588621; P54829;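 active means inhibition at 20 µM, scaled per plate between control wells, above about 37%, limit read from the data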;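 further: 0% = DMSO with enzyme and substrate and 100% = substrate only without enzyme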
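Assay system: isolated STEP enzyme. Buffer or medium: pH 6.0 Bis-Tris with DTT and Tween 20. Also added: fluorogenic phosphatase substrate OMFP at 25 µM final. Dosing: 20 µM, 1% DMSO. Timing: 20 min reaction, room temperature, in the dark. Measured by: fluorescence intensity, excitation 480 nm, emission 540 nm. Evaluation: normalized % inhibition.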
LMPTP block: blocks human LMPTP phosphatase; P24666; recombinant LMPTP-A, OMFP fluorogenic substrate, fluorescence intensity; inhibition, % at 20 µM; hit rate 0.22% among 360,000; AID 651560;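 active means compounds that cut the enzyme signal by at least half of the control window in the single-dose screen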;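 further: plate controls were DMSO wells with enzyme plus substrate for no effect and substrate without enzyme for full effect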
Target sequence (P24666 whole entry, looked up): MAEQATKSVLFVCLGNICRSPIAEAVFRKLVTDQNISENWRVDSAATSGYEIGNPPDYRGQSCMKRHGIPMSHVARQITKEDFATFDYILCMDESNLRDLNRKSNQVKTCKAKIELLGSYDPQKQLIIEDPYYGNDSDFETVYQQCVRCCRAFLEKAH
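material = LMPTP-A | quantity = 0.625 nM enzyme | reagent = OMFP substrate, 400 µM final | buffer or medium = Bis-Tris pH 6.0, DTT, detergent | detection = endpoint fluorescence intensity from OMFP dephosphorylation | dosing = single 20 µM dose | read-out basis = % inhibition relative to no-enzyme and uninhibited control wells | control set = no-enzyme and uninhibited controls | timing = 50 min at room temperature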
SUMO1 PPI mod: modulators of human SUMO1-mediated protein-protein interactions. inhibition, % at 20 µM. SUMO1 binding to a labelled peptide, TR-FRET, 1 h. P63165. hit rate 0.33% among 360,000; in the data active means inhibition above about 37%
Target sequence (P63165 whole entry, looked up): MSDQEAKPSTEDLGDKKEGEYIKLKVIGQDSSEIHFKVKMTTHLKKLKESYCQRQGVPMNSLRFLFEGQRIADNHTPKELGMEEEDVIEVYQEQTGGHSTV
GRK2 inh: blocks RNA aptamer binding to human GRK2. AID 488847. bead flow cytometry, FAM-aptamer displacement from GRK2. hit rate 0.59% among 330,000. inhibition of aptamer binding, % at 10 µM. P25098;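 active means inhibition of aptamer binding above 40%, roughly 3 SD of noise, on plates passing a quality check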;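 further: median bead fluorescence of bound FAM aptamer so fluorescent compounds give negative values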
Scp-1 inhibitor: blocks human Scp-1 phosphatase activity; hit rate 0.88% among 340,000; Recombinant Scp1, phosphopeptide, malachite green phosphate absorbance; inhibition, % at 20 µM;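 active means inhibition above about 50% at 20 µM, limit read from the data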;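 further: plate controls were DMSO wells with enzyme for no effect and wells lacking enzyme for full effect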
Target sequence (Q9GZU7 76-261 limits assumed): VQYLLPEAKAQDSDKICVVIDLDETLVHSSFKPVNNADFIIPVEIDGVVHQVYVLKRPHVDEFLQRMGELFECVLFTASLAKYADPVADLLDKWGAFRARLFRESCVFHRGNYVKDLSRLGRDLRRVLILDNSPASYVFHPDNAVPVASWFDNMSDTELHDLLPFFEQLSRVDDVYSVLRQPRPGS
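Test system: SCP-1 phosphatase catalytic domain, residues 76-261 | Compound dosing: One concentration, 20 µM, with 1.0% DMSO | Schedule: 45 min room-temperature reaction, 5 min colour, 30 min stabiliser | Detection: Absorbance at 630 nm | Read-out basis: % inhibition of SCP-1 phosphate liberation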
Beacon interf DR: beacon fluorescence artifact, dose response counter-screen. AID 602382. 200 tested, under 10 active. IC50, µM. shares compounds with DNMT1 block. molecular beacon fluorescence, spectral interference counter-screen; call rule not given here
DNMT1 confirm: confirmation of human DNMT1 inhibitors; shares compounds with DNMT1 block; DNMT1 molecular beacon HinP1I cleavage, fluorescence; inhibition, % at 10 µM; hit rate 8% among 2,300;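 active means average inhibition of at least 30% in the single-concentration confirmation test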
Beacon interf: counter-screen for DNMT1 inhibitors: spectral interference. hit rate 1% among 2,300. shares compounds with DNMT1 block. DNMT1 molecular beacon spectral interference counterscreen, fluorescence 485/520. AID 602387. activation (fluorescence interference), % at 10 µM;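 active means activation of at least 30% at 10 µM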;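 further: DNMT1 catalytic domain with a HinP1I cleavage step and a FAM/dabcyl DNA beacon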
* hit, by the source's call; nt = no result given. Hits are enriched below; roughly 2.1% of the tested compounds scored in any of these assays.

SMILES | DNMT1 block | STEP inh | LMPTP block | SUMO1 PPI mod | GRK2 inh | Scp-1 inhibitor | DNMT1 confirm | Beacon interf | others
N#Cc1nc(-c2cccs2)oc1NCC1CCCO1 (stereo not given) | 67* | -1 | -1 | 1 | 8 | -2 | 3 | 3
COc1cccc(N=Nc2c(=O)[nH]n3c(=O)c4c([nH]c23)CCC4)c1 | 60* | 4 | 13 | -10 | 9 | 23 | -1 | -5
CCOC(=O)c1sc(NC(=O)/C=C/c2c(F)cccc2Cl)nc1C | 60* | 0 | 7 | 1 | 0 | -5 | 0 | -2
CN(C)c1ccc(CC(=O)N2CCCCC2c2cc(C(=O)Nc3ccccc3)no2)cc1 (stereo not given) | -1 | -2 | 0 | 4 | nt | nt | nt | nt
OC[C@@H]1CN(Cc2ccncc2)C[C@H](n2cnc3c(NC4CCCC4)ncnc32)O1 | 3 | -4 | -3 | 1 | nt | nt | nt | nt
CCCCCc1c(-c2ccccc2OC)ncn1CCc1ccccc1OC | nt | nt | 2 | 6 | nt | nt | nt | nt
COC(=O)c1ccc(CCc2cc(O)ccc2O)cc1 | 72* | -1 | 0 | -2 | nt | -10 | 4 | 5
Cc1nn(Cc2ccc(Cl)cc2)c(C)c1NC(=O)c1cc(-c2ccc3c(c2)OCO3)on1 | 39 | 0 | 3 | 1 | 0 | -1 | nt | nt
Cc1nc(COC(=O)c2ccc(CO)cc2)cs1 | 0 | 0 | -2 | -2 | 0 | 0 | nt | nt
CCOc1ccc(/C=C/C(=O)c2cc(Br)ccc(=O)c2O)cc1 | 68* | 5 | 12 | 0 | 5 | -4 | 10 | 4
COCCn1c(N)c(C(=O)NCC2CCCO2)c2nc3ccccc3nc21 (stereo not given) | -18 | 1 | 1 | -2 | 0 | 0 | nt | nt
Cc1cc(C)c(NC(=O)CSc2nc(COc3ccccc3)nc3ccccc23)c(C)c1 | 70* | 1 | 0 | -4 | 7 | -4 | 0 | -7
CC(/C=N/n1c(-c2ccncc2)n[nH]c1=S)=C\c1ccco1 | 83* | 8 | 10 | 20 | 3 | 10 | 2 | 3
Cc1ccc(N2C(=O)[C@@H]3C(c4cccnc4)=NO[C@@H]3C2=O)c(C)c1 | 0 | 0 | -1 | -2 | 0 | -8 | nt | nt
O=C(Nc1ccc(N2CCN(c3ccc(C(F)(F)F)cn3)CC2)nc1)c1cccs1 | 52* | 1 | 3 | 10 | 3 | -7 | 3 | 3
CCN(CC)CCCNc1nc2cc(OC)c(OC)cc2c2nc(-c3ccccc3)nn12 | 64* | 0 | 5 | 11 | 0 | -1 | 26 | -1 | Beacon interf DR=>99
Cn1cnc(C(=O)N2CCN(C(=O)OC(C)(C)C)CC2)c1C(=O)N1CCN(C(=O)OC(C)(C)C)CC1 | 4 | -3 | -1 | 0 | 0 | 46 | nt | nt
C=CC[C@@H](CC(=O)N[C@@H](CO)Cc1ccccc1)C(=O)NC[C@@H](OC(=O)[C@@H](CC=C)CC(=O)OC(C)(C)C)c1ccccc1 | 57* | -2 | 1 | 4 | 3 | 6 | 7 | 5
COc1cccc(CC(=O)n2nc(N)c3cc4ccc(OC)cc4nc32)c1 | -8 | 2 | 2 | 1 | 0 | -12 | nt | nt
CNc1ccc([N+](=O)[O-])cc1-c1nc2ccccc2[nH]c1=O | 51* | 4 | 4 | 6 | 0 | 15 | 1 | -5
O=C1CCCC2=C1C(c1ccc(Br)cc1)c1c([nH]c(=S)[nH]c1=O)N2 (stereo not given) | -3 | 1 | 18 | 13 | 4 | 0 | nt | nt
CCc1ccc(C(=O)COC(=O)c2cc([N+](=O)[O-])ccc2NCCO)cc1 | 90* | 3 | 1 | -16 | 2 | -9 | 5 | 7
Cc1cccc(-c2n[nH]c(=S)n2/N=C/C=C/c2ccco2)c1 | 66* | 4 | 16 | 8 | nt | -23 | 2 | 4
CNC(=O)c1ccc(NC(=O)CC23CC4CC(CC(C4)C2)C3)cc1 | 1 | -2 | -1 | 0 | 0 | 9 | nt | nt
O=C(Cn1cncc1-c1ccc([N+](=O)[O-])cc1)Nc1cccc2ccccc12 | 50* | 2 | 6 | -14 | 0 | 13 | 7 | -3
SMILES | DNMT1 block | STEP inh | LMPTP block | SUMO1 PPI mod | GRK2 inh | Scp-1 inhibitor | DNMT1 confirm | Beacon interf | others
Cc1cc(NC(=O)c2cc(-c3ccccn3)nc3ccccc23)no1 | 0 | 0 | -1 | 14 | 4 | -4 | nt | nt
CCN(CC)S(=O)(=O)c1cccc(C(=O)N[C@H](C(=O)NC2=NCCS2)C(C)C)c1 | 66* | -4 | -2 | 0 | 0 | -10 | -1 | 2
CC(C)NC(=O)c1sc2nc(-c3cccs3)cc(-c3cccs3)c2c1N | nt | nt | nt | nt | 8 | 0 | nt | nt
CNc1ncnc2c1ncn2[C@H]1CN(CCOC)C[C@@H](CO)O1 | 7 | -2 | -3 | 3 | nt | nt | nt | nt
O=C(O)CCN1C(=O)/C(=C/c2ccc(-c3nc4ccccc4s3)o2)SC1=S | 99* | 70* | 3 | 91* | 16 | 46 | 47* | 0 | Beacon interf DR=>99
COCCn1c(SCC(=O)Nc2ccc3c(c2)OCCO3)nc2ccccc2c1=O | 2 | -2 | 0 | 4 | nt | nt | nt | nt
COc1ccc(CNC(=O)C2(CC(=O)NC(C)(C)C)CCCC2)cc1 | 1 | 1 | -1 | 3 | 2 | -10 | nt | nt
COc1ccc(C2c3c(-c4ccccc4O)n[nH]c3C(=O)N2Cc2ccco2)cc1 (stereo not given) | 66* | 0 | 3 | -1 | 0 | -14 | 1 | 2
O=C(O)c1ccc(C(=O)c2ccc3c(c2)C(=O)N(CCO)C3=O)cc1 | 88* | -1 | 1 | -24 | 5 | -2 | 0 | 1
COc1ccc(N2C[C@H](CSC)[C@@H](CC(=O)Nc3ccccc3)C2=O)cc1 | 7 | 1 | -1 | 0 | nt | nt | nt | nt

Source: PubChem BioAssay (several laboratories)
